Among the data in ChEMBL document CHEMBL1821629, “Nigerapyrones A-H, α-pyrone derivatives from the marine mangrove-derived endophytic fungus Aspergillus niger MA-132” (J Nat Prod, 2011) are inhibition and IC50 values, retold here.

For one assay, the system named is Staphylococcus aureus. Put plainly: Antimicrobial activity against Staphylococcus aureus by disc diffusion method. It is filed as functional, organism-based. The gist of the method: (§1)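 Disk diffusion assay run against a panel of two bacteria (Staphylococcus aureus, Escherichia coli) and four plant-pathogenic fungi (Alternaria brassicae, Fusarium oxysporum, Coniella diplodiella, Physalospora piricola). The positive control was chloramphenicol for the bacterial strains and amphotericin B for the fungal strains.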
For orientation: A growth-free zone around the sample is the usual read-out of agar diffusion tests.

The next assay deals with Alternaria brassicae. Briefly: Antimicrobial activity against Alternaria brassicae by disc diffusion method. The class given is functional. A digest of the protocol: as §1
Another assay deals with Escherichia coli. Put plainly: Antimicrobial activity against Escherichia coli by disc diffusion method. The class given is functional, organism-based. A digest of the protocol: as §1
The subject of a further assay is Coniella diplodiella. Briefly: Antimicrobial activity against Coniella diplodiella by disc diffusion method. The class given is functional. A digest of the protocol:
as §1

The subject of a further assay is Fusarium oxysporum. Put plainly: Antimicrobial activity against Fusarium oxysporum by disc diffusion method. It is filed as functional, organism-based. A digest of the protocol: as §1
Assay [1] deals with Botryosphaeria berengeriana. Put plainly: Antimicrobial activity against Physalospora pyricola by disc diffusion method. The class given is functional, organism-based. The gist of the method:
as §1

The next assay concerns A549. Put plainly: Cytotoxicity against human A549 cells. The class given is functional, cell-based.
Another assay concerns MDA-MB-231. Put plainly: Cytotoxicity against human MDA-MB-231 cells. The class given is functional, cell-based.
Another assay has as its system DU-145. Put plainly: Cytotoxicity against human DU145 cells. The class given is functional, cell-based.
Another assay deals with NCI-H460. Briefly: Cytotoxicity against human NCI-H460 cells. The class given is functional, cell-based.
For the next assay, the system named is MCF7. Put plainly: Cytotoxicity against human MCF7 cells. It is filed as functional, cell-based.
Another assay has as its system HepG2. Put plainly: Cytotoxicity against human HepG2 cells. It is filed as functional, cell-based.
The test system of another assay is SW1990. Briefly: Cytotoxicity against human SW1990 cells. The class given is functional, cell-based.

Molecules are shown by their SMILES. Active and inactive are the calls of the source. No cut-off for these calls is given here.

For `COc1cc(-c2cc(C)cc(C)c2-c2ccccc2)oc(=O)c1`, the inhibition entry (with Staphylococcus aureus; in the assay on Alternaria brassicae; in the assay on Escherichia coli; in the assay on Coniella diplodiella; with Fusarium oxysporum; in assay [1]) was “Active” each time.

Regarding `COc1cc(/C=C/C(C)=C/C(C)=C/c2ccccc2)oc(=O)c1`, the inhibition result (in the assay with Staphylococcus aureus; in the assay with Alternaria brassicae; in the assay with Escherichia coli; in the assay with Coniella diplodiella; in the assay with Fusarium oxysporum; in assay [1]) was “Active” each time.

Consider `COc1cc(/C=C/C(C)=C/C(C)=C\c2ccccc2)oc(=O)c1`, for which the inhibition result (in the assay on Staphylococcus aureus; in the assay with Alternaria brassicae; in the assay on Escherichia coli; with Coniella diplodiella; in the assay on Fusarium oxysporum; in assay [1]) was “Active” throughout.

As for `COc1cc(/C=C/C(C)=C/C(C)=O)oc(=O)c1`, the inhibition entry (with Staphylococcus aureus; in the assay on Alternaria brassicae; in the assay with Escherichia coli; in the assay on Coniella diplodiella; in the assay with Fusarium oxysporum; in assay [1]) was “Active” each time.

For `COc1cc(/C=C/C(C)=C\C(C)=C\c2ccccc2)oc(=O)c1`, the inhibition entry (in the assay on Staphylococcus aureus; with Alternaria brassicae; in the assay on Escherichia coli; with Coniella diplodiella; with Fusarium oxysporum; in [1]) was “Active” in each case.

As for `COc1cc(\C=C/C(C)=C/C(C)=C/c2ccccc2)oc(=O)c1`, the inhibition entry (in the assay with Staphylococcus aureus; in the assay on Alternaria brassicae; in the assay with Escherichia coli; in the assay with Coniella diplodiella; in the assay with Fusarium oxysporum; in assay [1]) was “Active” each time.

The term IC50 denotes the midpoint of a concentration-inhibition curve. Lower therefore signals inhibition by little substance. For the compound `COc1cc(/C=C/C(C)=C/C(C)=C/c2ccccc2)oc(=O)c1C` [ASNIPYRONE A], the inhibition result (with Staphylococcus aureus; in the assay on Alternaria brassicae; in the assay with Escherichia coli; in the assay on Coniella diplodiella; in the assay with Fusarium oxysporum; in assay [1]) was “Active” each time. For the same compound, the 50% inhibitory concentration (IC50) in the assay with A549 worked out at 62 µM.

For the compound `O=c1[nH]cc(F)c(=O)[nH]1` [FLUOROURACIL], the IC50 turned out to be 52 µM with A549; 59 µM with MDA-MB-231; 3.3 µM in the assay with DU-145; 8.5 µM in the assay on NCI-H460; 31 µM with MCF7; 109 µM with HepG2.

As to `COc1cc(-c2cc(C)cc(C)c2-c2ccccc2)oc(=O)c1C` [NIGERAPYRONE B], the inhibition entry (in the assay on Staphylococcus aureus; in the assay on Alternaria brassicae; in the assay with Escherichia coli; with Coniella diplodiella; in the assay on Fusarium oxysporum; in assay [1]) was “Active” throughout. In addition, inhibition in the assay with HepG2 was half-maximal at 62 µM (IC50).

Take `COc1cc(/C=C/C(C)=C/C(C)=O)oc(=O)c1C` [NIGERAPYRONE D]: the inhibition result (in the assay with Staphylococcus aureus; with Alternaria brassicae; in the assay on Escherichia coli; in the assay on Coniella diplodiella; in the assay with Fusarium oxysporum; in assay [1]) was “Active” in each case. Besides, the half-inhibitory concentration (IC50) was 81 µM in the assay on A549, 121 µM in the assay with MCF7 and 81 µM with HepG2.

Turning to `COc1cc(/C=C/C(C)=O)oc(=O)c1C` [NIGERAPYRONE E], the inhibition result (with Staphylococcus aureus; in the assay with Alternaria brassicae; in the assay with Escherichia coli; with Coniella diplodiella; in the assay with Fusarium oxysporum; in assay [1]) was “Active” each time. Also, the IC50 in the assay on A549 came out at 43 µM; in the assay with MDA-MB-231, 48 µM; with DU-145, 86 µM; in the assay on NCI-H460, 43 µM; in the assay with SW1990, 38 µM; with MCF7 it was 105 µM. In the assay with HepG2, this compound displayed an IC50 of 86 µM.
